From ChEMBL document CHEMBL4627259, “Discovery of LY3325656: A GPR142 agonist suitable for clinical testing in human” (Bioorg Med Chem Lett, 2020)

Legend:
[1] = molecular target: T1, Probable G-protein coupled receptor 142 (Homo sapiens) (UniProt Q7Z601); test: Agonist activity at human GPR142 receptor expressed in HEK293 cells assessed as accumulation of inositol phosphate at 30 uM to 1 nM incubated for 1 hr followed by IP1-d2 addition by HTRF assay relative to control; assay type: functional, cell-based
T1 sequence (whole entry): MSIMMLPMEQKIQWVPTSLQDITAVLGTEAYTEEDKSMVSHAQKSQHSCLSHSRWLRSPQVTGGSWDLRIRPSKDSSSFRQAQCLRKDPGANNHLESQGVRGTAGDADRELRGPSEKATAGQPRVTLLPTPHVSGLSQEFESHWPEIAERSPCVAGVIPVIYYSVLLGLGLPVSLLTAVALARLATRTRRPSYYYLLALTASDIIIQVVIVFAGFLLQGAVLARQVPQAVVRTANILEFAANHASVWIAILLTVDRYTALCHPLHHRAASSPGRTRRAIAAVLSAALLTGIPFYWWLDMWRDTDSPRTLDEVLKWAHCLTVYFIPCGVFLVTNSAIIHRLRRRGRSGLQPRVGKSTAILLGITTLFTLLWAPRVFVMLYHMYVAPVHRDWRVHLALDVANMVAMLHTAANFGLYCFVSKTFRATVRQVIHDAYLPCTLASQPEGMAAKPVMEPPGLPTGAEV
Outline: (§1)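 HEK293 cells stably expressing human GPR142 (DMEM, 10% FBS, 800 ug/mL G418, 37 °C, 5% CO2), seeded 5000 cells/well and left 18 h to attach. Compounds added at 30 uM to 1 nM, 1 h incubation in HBSS (+Ca, +Mg), 0.1% BSA, 50 mM LiCl, 20 mM HEPES pH 7.2. IP-1 HTRF read-out: IP1-d2 then cryptate, 1 h at 25 °C, 665/620 nm ratio converted via IP-1 standard curve; EC50 by 4-parameter logistic fit.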

[2] = molecular target: T2, Probable G-protein coupled receptor 142 (Homo sapiens, UniProt Q7Z601); test: Agonist activity at human GPR142 receptor expressed in HEK293 cells assessed as accumulation of inositol phosphate incubated for 1 hr followed by IP1-d2 addition by HTRF assay; assay type: functional, cell-based; outline: as §1
T2 sequence (Q7Z601 whole entry): T1 sequence (whole entry)

[3] = Drug metabolism in human microsomes assessed as drug turnover at 20 uM measured after 30 mins by LCMS analysis; assay type: ADME, Microsome; conditions: read-out: Drug metabolism
Outline: (§2)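 High-throughput microsomal stability: compound at 20 uM incubated with mouse, rat, dog or human liver microsomes at 37 °C; percent parent remaining measured after 30 min and reported as % turnover.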

[4] = Drug metabolism in mouse microsomes assessed as drug turnover at 20 uM measured after 30 mins by LCMS analysis; assay type: ADME, Microsome; conditions: read-out: Drug metabolism; outline: as §2
[5] = Drug metabolism in rat microsomes assessed as drug turnover at 20 uM measured after 30 mins by LCMS analysis; assay type: ADME, Microsome; conditions: read-out: Drug metabolism; outline: as §2
[6] = Drug metabolism in dog microsomes assessed as drug turnover at 20 uM measured after 30 mins by LCMS analysis; assay type: ADME, Canis lupus familiaris, Microsome; conditions: read-out: Drug metabolism; outline: as §2

| SMILES | Emax [1] | EC50 [2] | metabolised at 0.5 h, 20 µM [3] | metabolised at 0.5 h, 20 µM [4] | metabolised at 0.5 h, 20 µM [5] | metabolised at 0.5 h, 20 µM [6] |
| --- | --- | --- | --- | --- | --- | --- |
| Cc1ncn(CC(F)F)c1NC(=O)[C@H]1CCC[C@@H](N(C)C(=O)c2cccc(Cl)c2)C1 | 99% | 0.104 µM | 51% | 54% | 79% | 19% |
| Cc1ncn(C)c1NC(=O)[C@H]1CCC[C@@H](N(C)C(=O)c2cccc(OC(F)(F)F)c2)C1 | 104% | 0.071 µM | 42% | 90% | 37% | 40% |
| Cc1nc[nH]c1-c1nnc([C@H]2CCC[C@@H](N(C)C(=O)c3cccc(C(F)(F)F)c3)C2)[nH]1 | 101% | 0.076 µM | 13% | 36% | 36% | 9% |
| CN(C(=O)c1cccc(Cl)c1)[C@@H]1CCO[C@H](c2nnc(-c3cnc4ccccn34)[nH]2)C1 | 102% | 0.035 µM | 29% | 66% | 23% | 46% |
| Cc1ncn(C)c1-c1nnc([C@@H]2C[C@H](N(C)C(=O)c3cccc(Cl)c3)CCO2)[nH]1 | – | – | 7% | 17% | 15% | 16% |
| CN(C(=O)c1cccc(C(F)(F)F)c1)[C@@H]1CCO[C@H](c2nnc(-c3cnc4n3CCC4)[nH]2)C1 | 107% | 0.053 µM | 18% | 39% | 16% | 7% |
| Cc1ncn(CC2CC2)c1NC(=O)[C@H]1CCC[C@@H](N(C)C(=O)c2cccc(C(F)(F)F)c2)C1 | 118% | 0.052 µM | 72% | 97% | 88% | 66% |
| Cc1ncn(CC(F)F)c1-c1nnc([C@H]2CCC[C@@H](N(C)C(=O)c3cccc(C(F)(F)F)c3)C2)[nH]1 | 109% | 0.041 µM | 90% | 82% | 67% | 83% |
| CN(C(=O)c1cccc(C(F)(F)F)c1)[C@@H]1CCO[C@H](c2nnc(-c3cnc4n3CCOC4)[nH]2)C1 | 108% | 0.102 µM | 12% | 27% | 28% | 17% |
| Cc1ncn(C2CCC2)c1-c1nnc([C@@H]2C[C@H](N(C)C(=O)c3cccc(C(F)(F)F)c3)CCO2)[nH]1 | 121% | 0.016 µM | 82% | 46% | 13% | 48% |
| Cc1ncn(C)c1-c1nnc([C@@H]2C[C@H](N(C)C(=O)c3cccc(OC(F)(F)F)c3)CCO2)[nH]1 | – | – | 10% | 39% | 14% | 16% |
| Cc1ncn(CC2CC2)c1-c1nnc([C@@H]2C[C@H](N(C)C(=O)c3cccc(C(F)(F)F)c3)CCO2)[nH]1 | 123% | 0.014 µM | 69% | 83% | 64% | 63% |
| Cc1ncn(C(C)C)c1NC(=O)[C@H]1CCC[C@@H](N(C)C(=O)c2cccc(C(F)(F)F)c2)C1 | 115% | 0.031 µM | 48% | 76% | 52% | 33% |

Next, values leading:

| Emax [1] | EC50 [2] | metabolised at 0.5 h, 20 µM [3] | metabolised at 0.5 h, 20 µM [4] | metabolised at 0.5 h, 20 µM [5] | metabolised at 0.5 h, 20 µM [6] | SMILES |
| --- | --- | --- | --- | --- | --- | --- |
| 114% | 0.11 µM | 76% | 86% | 56% | 51% | Cc1ncn(CC(F)(F)F)c1NC(=O)[C@H]1CCC[C@@H](N(C)C(=O)c2cccc(OC(F)(F)F)c2)C1 |
| 96% | 0.093 µM | 26% | 56% | 21% | 6% | Cc1ncn(CC#N)c1NC(=O)[C@H]1CCC[C@@H](N(C)C(=O)c2cccc(C(F)(F)F)c2)C1 |
| 105% | 0.063 µM | 58% | 64% | 59% | 38% | Cc1ncn(CC(F)F)c1NC(=O)[C@H]1CCC[C@@H](N(C)C(=O)c2cccc(C(F)(F)F)c2)C1 |
| 102% | 0.032 µM | 84% | 70% | 80% | 52% | CN(C(=O)c1cccc(C(F)(F)F)c1)[C@@H]1CCC[C@H](c2nnc(-c3cnc4n3CCOC4)[nH]2)C1 |
| 114% | 0.081 µM | 62% | 67% | 59% | 38% | Cc1ncn(CC(F)(F)F)c1NC(=O)[C@H]1CCC[C@@H](N(C)C(=O)c2cccc(C(F)(F)F)c2)C1 |
| 103% | 0.147 µM | 20% | 38% | 29% | 24% | Cc1ncn(CC2CN(C)C2)c1NC(=O)[C@H]1CCC[C@@H](N(C)C(=O)c2cccc(C(F)(F)F)c2)C1 |
| 98% | 0.046 µM | 69% | 53% | 41% | 22% | Cc1ncc(-c2nnc([C@H]3CCC[C@@H](N(C)C(=O)c4cccc(C(F)(F)F)c4)C3)[nH]2)n1C |
| 117% | 0.011 µM | 67% | 64% | 43% | 46% | Cc1ncn(C)c1-c1nnc([C@H]2CCC[C@@H](N(C)C(=O)c3cccc(C(F)(F)F)c3)C2)[nH]1 |
| 97% | 0.051 µM | 38% | 67% | 63% | 19% | Cc1ncn(CCN2CCOCC2)c1NC(=O)[C@H]1CCC[C@@H](N(C)C(=O)c2cccc(C(F)(F)F)c2)C1 |
